The results in this text go back to ChEMBL document CHEMBL1156772, “Synthesis, affinity profile and functional activity of potent chiral muscarinic antagonists with a pyrrolidinylfuran structure” (J Med Chem, 2010).

SMILES strings stand for the structures.

Test [1] concerns the target T1, Muscarinic acetylcholine receptor M5 (Homo sapiens, UniProt P08912).
T1 sequence (P08912 whole entry): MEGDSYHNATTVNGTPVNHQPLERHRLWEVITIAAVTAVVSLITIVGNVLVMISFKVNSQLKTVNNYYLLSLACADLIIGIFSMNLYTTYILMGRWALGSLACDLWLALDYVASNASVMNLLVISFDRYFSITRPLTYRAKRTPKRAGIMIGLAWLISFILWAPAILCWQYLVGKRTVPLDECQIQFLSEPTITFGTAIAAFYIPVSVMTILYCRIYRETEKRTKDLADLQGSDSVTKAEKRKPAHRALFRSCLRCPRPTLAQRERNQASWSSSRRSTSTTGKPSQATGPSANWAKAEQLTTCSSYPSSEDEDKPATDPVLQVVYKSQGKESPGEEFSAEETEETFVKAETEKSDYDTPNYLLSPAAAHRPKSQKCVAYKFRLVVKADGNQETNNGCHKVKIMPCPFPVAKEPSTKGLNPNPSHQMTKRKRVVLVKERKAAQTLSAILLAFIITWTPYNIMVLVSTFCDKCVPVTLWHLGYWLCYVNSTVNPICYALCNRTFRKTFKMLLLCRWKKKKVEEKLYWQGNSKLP
Put plainly: Displacement of [3H]NMS from human cloned muscarinic M5 receptor expressed in CHO cells by scintillation counting. The class given is cell-based. Summed up:
(§1)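 Equilibrium radioligand binding in CHO cells expressing the human muscarinic subtype, following the authors' earlier protocol.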
Background: Loss of bound radioactivity is the signal in a displacement assay; it reports binding, not function.

For test [2], the target named is T2, Muscarinic receptor 4 (Cavia porcellus) (UniProt Q8VH25).
T2 sequence (whole entry): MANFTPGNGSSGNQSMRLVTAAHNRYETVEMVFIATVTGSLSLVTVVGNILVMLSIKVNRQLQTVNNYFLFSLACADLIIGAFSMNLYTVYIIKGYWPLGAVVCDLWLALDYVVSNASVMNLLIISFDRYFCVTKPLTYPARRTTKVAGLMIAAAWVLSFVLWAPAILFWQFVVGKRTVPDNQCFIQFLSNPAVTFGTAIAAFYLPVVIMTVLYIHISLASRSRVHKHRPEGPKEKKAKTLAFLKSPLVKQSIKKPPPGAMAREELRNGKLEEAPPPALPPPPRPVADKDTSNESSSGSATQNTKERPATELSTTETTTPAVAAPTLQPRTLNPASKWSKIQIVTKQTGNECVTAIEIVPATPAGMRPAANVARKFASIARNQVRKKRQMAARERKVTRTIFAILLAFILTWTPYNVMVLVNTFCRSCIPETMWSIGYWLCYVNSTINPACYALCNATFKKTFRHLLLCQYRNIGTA
Put plainly: (§2) Antagonist activity at muscarinic M4 receptor in guinea pig lung strips assessed as effect on isotonic contraction after 60 mins. The class given is functional.

Test [3] addresses T3, Muscarinic receptor 2 (Cavia porcellus) (UniProt Q8VH27).
T3 sequence (whole entry): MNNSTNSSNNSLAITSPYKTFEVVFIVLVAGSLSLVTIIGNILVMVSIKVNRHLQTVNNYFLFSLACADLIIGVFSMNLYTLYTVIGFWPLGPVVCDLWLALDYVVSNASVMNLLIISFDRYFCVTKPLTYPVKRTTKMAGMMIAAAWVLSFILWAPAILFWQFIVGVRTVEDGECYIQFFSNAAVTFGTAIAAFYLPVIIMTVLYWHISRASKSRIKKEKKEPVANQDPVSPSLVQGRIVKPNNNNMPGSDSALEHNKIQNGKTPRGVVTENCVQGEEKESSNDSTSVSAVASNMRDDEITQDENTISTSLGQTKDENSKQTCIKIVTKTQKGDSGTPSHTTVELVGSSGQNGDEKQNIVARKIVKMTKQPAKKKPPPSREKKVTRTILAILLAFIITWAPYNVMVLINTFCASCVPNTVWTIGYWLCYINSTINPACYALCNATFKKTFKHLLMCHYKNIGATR
Put plainly: (§3) Antagonist activity at muscarinic M2 receptor in guinea pig left atrium assessed as effect on electrically-stimulated inotropic activity after 60 mins. Type of test: functional, tissue-based. Particulars: Cardiac atrium.

The target of test [4] is T4, Muscarinic acetylcholine receptor M2 (Homo sapiens, UniProt P08172).
T4 sequence (P08172 whole entry): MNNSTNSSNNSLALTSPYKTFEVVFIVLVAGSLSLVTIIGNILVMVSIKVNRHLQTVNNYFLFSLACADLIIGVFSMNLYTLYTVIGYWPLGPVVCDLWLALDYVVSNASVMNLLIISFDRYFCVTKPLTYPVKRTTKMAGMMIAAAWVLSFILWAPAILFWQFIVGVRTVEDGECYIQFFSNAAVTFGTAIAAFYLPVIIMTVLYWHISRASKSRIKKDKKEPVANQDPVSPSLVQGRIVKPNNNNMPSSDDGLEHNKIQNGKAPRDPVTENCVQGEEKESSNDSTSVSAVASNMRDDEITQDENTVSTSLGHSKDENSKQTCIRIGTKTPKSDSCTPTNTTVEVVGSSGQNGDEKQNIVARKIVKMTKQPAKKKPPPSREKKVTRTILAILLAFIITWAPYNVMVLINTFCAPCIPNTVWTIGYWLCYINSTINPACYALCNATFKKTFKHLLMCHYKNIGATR
The test is described as follows: Displacement of [3H]NMS from human cloned muscarinic M2 receptor expressed in CHO cells by scintillation counting. The class given is cell-based. Summed up: as §1

Test [5] is described as follows: Antagonist activity at muscarinic M1 receptor in New Zealand rabbit vas deferens assessed as effect on electrically-stimulated muscle contraction after 60 mins. The class given is functional, Oryctolagus cuniculus.
In test [6] the target is Muscarinic acetylcholine receptor M3 (Cavia porcellus) (UniProt Q8VH26). Put plainly: Antagonist activity at muscarinic M3 receptor in guinea pig ileum assessed as effect on isotonic tension after 60 mins. Type of test: functional, tissue-based.
Chain of Muscarinic acetylcholine receptor M3 (Cavia porcellus) (Q8VH26 1-587): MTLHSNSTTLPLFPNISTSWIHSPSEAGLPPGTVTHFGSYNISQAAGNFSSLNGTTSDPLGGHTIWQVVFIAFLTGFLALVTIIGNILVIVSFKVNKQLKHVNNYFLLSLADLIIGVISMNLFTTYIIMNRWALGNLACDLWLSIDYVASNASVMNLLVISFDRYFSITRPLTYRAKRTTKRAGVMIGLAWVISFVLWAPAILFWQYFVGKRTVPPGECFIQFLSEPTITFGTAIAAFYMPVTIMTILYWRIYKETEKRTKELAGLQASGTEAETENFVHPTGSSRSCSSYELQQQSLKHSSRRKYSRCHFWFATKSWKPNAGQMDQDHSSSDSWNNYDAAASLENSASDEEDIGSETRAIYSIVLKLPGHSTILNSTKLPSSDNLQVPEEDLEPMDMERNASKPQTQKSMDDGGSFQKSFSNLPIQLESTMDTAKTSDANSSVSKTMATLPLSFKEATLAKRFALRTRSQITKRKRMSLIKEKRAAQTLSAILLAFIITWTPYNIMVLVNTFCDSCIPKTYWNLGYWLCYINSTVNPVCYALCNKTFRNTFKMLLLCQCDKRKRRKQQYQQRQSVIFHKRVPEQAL
For test [7], the target named is T5, Muscarinic acetylcholine receptor M4 (Homo sapiens, UniProt P08173).
T5 sequence (P08173 whole entry): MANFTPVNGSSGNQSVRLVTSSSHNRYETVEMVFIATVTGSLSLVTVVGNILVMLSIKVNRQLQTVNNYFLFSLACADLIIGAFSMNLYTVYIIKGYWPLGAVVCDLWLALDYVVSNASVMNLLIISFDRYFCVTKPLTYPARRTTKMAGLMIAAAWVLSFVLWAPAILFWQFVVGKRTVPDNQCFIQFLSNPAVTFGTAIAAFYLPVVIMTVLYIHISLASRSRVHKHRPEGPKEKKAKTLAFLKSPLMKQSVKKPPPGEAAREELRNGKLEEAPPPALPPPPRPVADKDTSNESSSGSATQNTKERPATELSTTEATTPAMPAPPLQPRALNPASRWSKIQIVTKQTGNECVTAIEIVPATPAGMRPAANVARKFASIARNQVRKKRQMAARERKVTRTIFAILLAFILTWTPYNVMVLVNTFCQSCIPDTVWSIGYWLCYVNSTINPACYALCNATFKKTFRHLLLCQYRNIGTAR
The test is described as follows: Displacement of [3H]NMS from human cloned muscarinic M4 receptor expressed in CHO cells by scintillation counting. The class given is cell-based.

In test [8] the target is T6, Muscarinic acetylcholine receptor M1 (Homo sapiens, UniProt P11229).
T6 sequence (P11229 whole entry): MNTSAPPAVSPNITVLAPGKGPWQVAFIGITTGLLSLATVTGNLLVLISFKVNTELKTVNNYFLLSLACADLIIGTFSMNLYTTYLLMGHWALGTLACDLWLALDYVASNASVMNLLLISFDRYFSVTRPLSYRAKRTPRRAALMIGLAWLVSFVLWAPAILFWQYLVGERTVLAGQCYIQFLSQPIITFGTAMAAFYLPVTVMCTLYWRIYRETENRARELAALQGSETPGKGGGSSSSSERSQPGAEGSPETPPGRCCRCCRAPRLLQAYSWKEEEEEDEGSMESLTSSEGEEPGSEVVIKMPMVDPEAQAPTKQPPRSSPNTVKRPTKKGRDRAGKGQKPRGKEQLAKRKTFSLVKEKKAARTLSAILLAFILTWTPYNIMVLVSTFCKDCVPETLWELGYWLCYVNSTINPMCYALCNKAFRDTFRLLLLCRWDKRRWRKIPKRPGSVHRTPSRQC
The test is described as follows: Displacement of [3H]NMS from human cloned muscarinic M1 receptor expressed in CHO cells by scintillation counting. The class given is cell-based.

Test [9] has as its target Muscarinic acetylcholine receptor M3 (Homo sapiens, UniProt P20309). The test is described as follows: Displacement of [3H]NMS from human cloned muscarinic M3 receptor expressed in CHO cells by scintillation counting. Type of test: cell-based.
A further test addresses T7, Muscarinic receptor 4 (Cavia porcellus, UniProt Q8VH25).
T7 sequence (Q8VH25 whole entry): T2 sequence (whole entry)
The description is as §2. The class given is functional. The note with it: read-out: pA2 (converted).

The target in the next test is T8, Muscarinic receptor 2 (Cavia porcellus, UniProt Q8VH27).
T8 sequence (Q8VH27 whole entry): T3 sequence (whole entry)
The test is described as §3. The class given is functional, tissue-based, Cardiac atrium. Particulars: read-out: pA2 (converted).

Chain of Muscarinic acetylcholine receptor M3 (P20309 whole entry): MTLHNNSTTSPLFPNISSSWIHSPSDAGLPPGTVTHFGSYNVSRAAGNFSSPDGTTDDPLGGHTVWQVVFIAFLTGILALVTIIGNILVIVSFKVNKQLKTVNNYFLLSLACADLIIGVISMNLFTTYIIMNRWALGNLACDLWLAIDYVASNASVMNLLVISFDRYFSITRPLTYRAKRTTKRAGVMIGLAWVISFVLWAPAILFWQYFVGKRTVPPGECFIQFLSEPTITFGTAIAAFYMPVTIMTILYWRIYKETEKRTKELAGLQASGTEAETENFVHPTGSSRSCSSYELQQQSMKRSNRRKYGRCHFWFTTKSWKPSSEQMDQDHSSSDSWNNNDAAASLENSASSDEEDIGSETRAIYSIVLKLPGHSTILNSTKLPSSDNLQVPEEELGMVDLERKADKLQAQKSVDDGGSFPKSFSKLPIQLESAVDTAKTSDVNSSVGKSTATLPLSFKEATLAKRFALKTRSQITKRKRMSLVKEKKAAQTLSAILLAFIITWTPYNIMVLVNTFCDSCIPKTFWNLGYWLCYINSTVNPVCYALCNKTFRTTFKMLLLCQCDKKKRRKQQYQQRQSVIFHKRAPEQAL

Turning to `CN1CCCC1c1ccc(C(O)(c2ccccc2)c2ccccc2)o1` (racemic), the Ki in [1] is 97.7 nM; in test [4], 29.5 nM; in [7] it was 105 nM; in test [8], 35.5 nM; in [9], 95.5 nM. Besides, the pKb in test [2] was under 5; in [3], 6.92; in test [5], 6.91; in [6] it was 6.65.

`C[N+]1(C)[C@@H]2C[C@@H](OC(=O)[C@H](CO)c3ccccc3)C[C@H]1[C@@H]1O[C@@H]12` [METHSCOPOLAMINE]: the results for the Kb on Muscarinic receptor 4 and at Muscarinic receptor 2 were 6.46 nM and 0.468 nM, respectively.

As to `CN1CCCC1c1ccc(C(c2ccccc2)c2ccccc2)o1` (stereo not drawn), the Ki was 105 nM in [1]; 64.6 nM in [4]; 158 nM in test [7]; 42.7 nM in test [8]; 85.1 nM in test [9]. Further, the pKb in test [2] was 5.19; in test [3], 6.52; in test [5] it was 6.64; in test [6], 6.81.

On to `C[N+]1(C)CCC[C@@H]1c1ccc([C@](O)(c2ccccc2)C2CCCCC2)o1.[I-]`, for which the Ki in test [1] was 1.55 nM; in test [4] it was 2.34 nM; in test [7], 4.27 nM; in [8], 0.692 nM; in test [9] it was 1.51 nM. For the same compound, the pKb was found to be 7.75 in [2], 8.49 in test [3], 10.15 in test [5] and 8.95 in test [6].

Regarding `CN1CCC[C@@H]1c1ccc([C@](O)(c2ccccc2)C2CCCCC2)o1`, the Ki in test [1] is 3.31 nM; in [4] it was 4.57 nM; in test [7] it was 3.98 nM; in test [8], 1.23 nM; in test [9], 1.66 nM. Moreover, the pKb in test [2] is 5.92; in test [3], 7.91; in test [5], 9.58; in test [6] it was 8.76.

By Ki is commonly meant a measure of affinity in units of concentration, obtained from inhibition or displacement. Higher therefore signals lower affinity. As usually defined, the pKb is the negative decadic logarithm of the Kb, by convention in mol/L.
